Active and inactive are the calls of the source. The rule behind the calls is not given here.
Tests used:
Mu-type opioid receptor [1] = biological target: T1, Mu-type opioid receptor (Homo sapiens, UniProt P35372); assay: Agonist activity at human mu opioid receptor expressed in CHO cells by [35S]GTPgammaS binding assay relative to control; format: functional, cell-based
How it was run: (§1)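 [35S]GTPγS binding (0.080 nM final) on membranes from CHO cells stably expressing human δ (10 μg), μ (7.5 μg) or κ (15 μg) receptors. Twelve compound concentrations were tested in 50 mM Tris-HCl pH 7.4 with 3 mM MgCl2, 0.2 mM EGTA, 3 μM GDP and 100 mM NaCl, for 60 min at 30 °C. Nonspecific binding was set with 10 μM GTPγS. Samples were filtered and counted. Emax was taken relative to basal (0%). Values are mean ± S.E.M., ≥3 experiments in triplicate.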

[2] = biological target: T2, Kappa-type opioid receptor (Homo sapiens, UniProt P41145); assay: Agonist activity at human kappa opioid receptor expressed in CHO cells by [35S]GTPgammaS binding assay relative to control; format: functional, cell-based; how it was run: as §1
T2 sequence (P41145 whole entry): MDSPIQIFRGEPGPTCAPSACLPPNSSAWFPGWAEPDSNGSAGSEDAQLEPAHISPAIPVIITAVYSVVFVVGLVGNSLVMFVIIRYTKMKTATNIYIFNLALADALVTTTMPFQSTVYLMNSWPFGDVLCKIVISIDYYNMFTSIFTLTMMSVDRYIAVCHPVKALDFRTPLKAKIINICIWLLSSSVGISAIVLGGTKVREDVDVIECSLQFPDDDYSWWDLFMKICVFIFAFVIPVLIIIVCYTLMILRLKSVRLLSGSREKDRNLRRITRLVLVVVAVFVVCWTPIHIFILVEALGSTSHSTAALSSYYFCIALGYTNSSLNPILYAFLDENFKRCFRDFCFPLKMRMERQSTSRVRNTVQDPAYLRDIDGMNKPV

[3] = biological target: T2, Kappa-type opioid receptor; assay: Antagonist activity at human kappa opioid receptor expressed in CHO cells assessed as inhibition of […]-induced [35S]GTPgammaS binding relative to control; format: functional, cell-based
[4] = biological target: T3, Delta-type opioid receptor (Homo sapiens, UniProt P41143); assay: Antagonist activity at human delta opioid receptor expressed in CHO cells assessed as inhibition of […]-induced [35S]GTPgammaS binding relative to control; format: functional, cell-based
T3 sequence (P41143 whole entry): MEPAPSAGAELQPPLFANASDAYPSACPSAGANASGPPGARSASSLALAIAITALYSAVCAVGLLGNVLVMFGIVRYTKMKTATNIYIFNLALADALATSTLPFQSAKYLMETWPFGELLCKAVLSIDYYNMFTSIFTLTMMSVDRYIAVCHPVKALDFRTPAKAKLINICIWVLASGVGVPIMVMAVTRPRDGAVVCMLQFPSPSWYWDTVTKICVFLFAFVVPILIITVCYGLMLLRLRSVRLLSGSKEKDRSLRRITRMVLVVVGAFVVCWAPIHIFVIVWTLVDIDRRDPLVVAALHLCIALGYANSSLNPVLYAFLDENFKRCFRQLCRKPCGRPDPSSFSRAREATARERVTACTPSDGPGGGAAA

Mu-type opioid receptor [5] = biological target: T1, Mu-type opioid receptor; assay: Antagonist activity at human mu opioid receptor expressed in CHO cells assessed as inhibition of DAMGO-induced [35S]GTPgammaS binding relative to control; format: functional, cell-based
How it was run: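 Human μ-receptor CHO membranes (7.5 μg) were incubated with twelve compound concentrations plus 200 nM DAMGO and 0.080 nM [35S]GTPγS. Nonspecific binding was set with 10 μM GTPγS. Read by filtration and scintillation counting.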

[6] = biological target: T3, Delta-type opioid receptor; assay: Displacement of [3H]naltrindole from human delta opioid receptor expressed in CHO cells after 3 hrs by scintillation counting; format: cell-based
[7] = biological target: T2, Kappa-type opioid receptor; assay: Displacement of [3H]U69593 from human kappa opioid receptor expressed in CHO cells after 60 mins by scintillation counting; format: cell-based
Homo sapiens [8] = species on record: Homo sapiens; assay: Selectivity ratio of Ki for human kappa opioid receptor to Ki for human mu opioid receptor
[9] = biological target: T3, Delta-type opioid receptor; assay: Agonist activity at human delta opioid receptor expressed in CHO cells by [35S]GTPgammaS binding assay relative to control; format: functional, cell-based; how it was run: as §1
Homo sapiens [10] = species on record: Homo sapiens; assay: Selectivity ratio of Ki for human mu opioid receptor to Ki for human delta opioid receptor
[11] = biological target: T3, Delta-type opioid receptor; assay: Antagonist activity at human delta opioid receptor expressed in CHO cells assessed as inhibition of […]-induced [35S]GTPgammaS binding; format: functional, cell-based
Mu-type opioid receptor [12] = biological target: T1, Mu-type opioid receptor; assay: Antagonist activity at human mu opioid receptor expressed in CHO cells assessed as inhibition of DAMGO-induced [35S]GTPgammaS binding; format: functional, cell-based
Mu-type opioid receptor [13] = biological target: T1, Mu-type opioid receptor; assay: Displacement of [3H]DAMGO from human mu opioid receptor expressed in CHO cells after 60 mins by scintillation counting; format: cell-based
[14] = biological target: T2, Kappa-type opioid receptor; assay: Antagonist activity at human kappa opioid receptor expressed in CHO cells assessed as inhibition of […]-induced [35S]GTPgammaS binding; format: functional, cell-based
Homo sapiens [15] = species on record: Homo sapiens; assay: Selectivity ratio of Ki for human kappa opioid receptor to Ki for human delta opioid receptor

T1 sequence (P35372 whole entry): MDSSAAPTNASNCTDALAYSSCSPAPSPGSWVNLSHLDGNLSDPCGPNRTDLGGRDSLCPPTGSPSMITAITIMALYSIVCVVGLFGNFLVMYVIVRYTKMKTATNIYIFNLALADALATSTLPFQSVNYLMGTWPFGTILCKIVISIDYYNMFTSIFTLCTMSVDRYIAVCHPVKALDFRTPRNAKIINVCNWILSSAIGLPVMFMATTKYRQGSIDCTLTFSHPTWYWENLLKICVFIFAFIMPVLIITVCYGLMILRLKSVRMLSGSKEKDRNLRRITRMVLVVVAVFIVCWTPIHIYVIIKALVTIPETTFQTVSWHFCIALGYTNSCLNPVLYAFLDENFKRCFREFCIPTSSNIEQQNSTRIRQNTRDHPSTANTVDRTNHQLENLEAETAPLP

Row | Compound | Emax (Mu-type opioid receptor [1]) [%] | Emax [2] [%] | Imax [3] | Imax [4] [%] | Imax (Mu-type opioid receptor [5]) [%] | Ki [6] [nM] | Ki [7] [nM] | Ratio Ki (Homo sapiens [8]) | Emax [9] [%] | Ratio Ki (Homo sapiens [10]) | IC50 [11] [nM] | IC50 (Mu-type opioid receptor [12]) [nM] | Ki (Mu-type opioid receptor [13]) [nM] | IC50 [14] [nM] | Ratio Ki (Homo sapiens [15])
1 | Cc1cc(O)cc(C)c1C[C@@H](C(=O)N1Cc2ccccc2C[C@H]1C(=O)NCCC(=O)OC1=C2O[C@H]3[C@@H](O)C=C[C@H]4[C@H]5CC(C=C1)C2[C@]43CCN5C)N(C)C (stereo partly drawn) | 14 | 41 | inactive | 120 | 69 |  |  |  |  |  |  |  |  |  | 
2 | Cc1cc(O)cc(C)c1C[C@@H](C(=O)N1Cc2ccccc2C[C@H]1C(=O)OC1=C2O[C@H]3[C@@H](O)C=C[C@H]4[C@H]5CC(C=C1)C2[C@]43CCN5C)N(C)C (stereo partly drawn) | 0.43 | 2.6 | 99% | 120 | 97 | 1.6 | 12 | 11 | -4.9 | 1.5 | 1.7 | 13 | 1.1 | 3100 | 7.5
3 | Cc1cc(O)cc(C)c1C[C@@H](C(=O)N1Cc2ccccc2C[C@H]1C(=O)NCCC(=O)O)N(C)C |  |  |  |  |  |  |  | > 2.2 |  |  |  |  |  |  | 
4 | Cc1cc(O)cc(C)c1C[C@@H](C(=O)N1Cc2ccccc2C[C@H]1C(=O)O)N(C)C |  |  |  |  |  |  |  | > 4.3 |  |  |  |  |  |  | > 3740
